Screens as filed in PubChem BioAssay.
Many of the other results were omitted from the sample, so hits are more common in it than they were.
ABCG2 block: blocks JC-1 efflux by human ABCG2 transporter. Q9UNQ0. inhibition, % at 6.6 µM. IgMXP3 cells, flow cytometry. 0.1% of 190,000 active;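 active means inhibition above 80%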;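 further: 0% = DMSO and 100% = nicardipine control wells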
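Test system: IgMXP3 cells (ABCG2) mixed with DDAO far-red-labelled CCRF-Adr cells (ABCB1). Reagent: JC-1 transporter substrate. Compound dosing: single test compound dose, 6.6 µM final. Times: 10 min compound exposure, 25 °C. Detection: flow cytometry of retained JC-1 fluorescence. Read-out basis: efflux inhibition in percent versus controls. Controls: nicardipine and DMSO wells.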
FLuc inh counter: Photinus pyralis luciferase inhibition counter-screen; ATPLite firefly luciferase biochemical luminescence, 10 min; inhibition, % at 10 µM; P08659; 1.5% of 200,000 active;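 active means inhibition above about 50% when tested at 10 µM, limit read from the data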
ABCB6 inh MLPCN: blocks the human ABCB6 transporter. K562-ABCB6 porphyrin accumulation, flow cytometry, 1 h; active compounds read low. fluorescence ratio to DMSO, % at 10 µM. 0.19% of 360,000 active. AID 602162;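 active means fluorescence ratio to DMSO below 75%, the collection mean minus 3 SD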;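 further: signal is porphyrin accumulated inside mitochondria; 100% equals median channel fluorescence of DMSO control wells; lower ratio means ABCB6 inhibition with less porphyrin fluorescence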
ABCB1 inh: blocks JC-1 efflux by human ABCB1 transporter. P08183. CCRF-Adr cells, flow cytometry. inhibition, % at 6.6 µM. 0.067% of 190,000 active. AID 1326; in the data active means inhibition above about 40%;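 further: 0% = vehicle and 100% = reference inhibitor; higher value means more JC-1 retained so stronger ABCB1 efflux block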
FLuc stim CS: affects firefly luciferase, flagging false hits in luciferase stimulation screens; ATPlite luciferase biochemical, luminescence, 10 min; 0 = ATP-free wells, 1 = DMSO control; 200,000 tested, under 10 active; P08659; activation factor at 10 µM;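 active means luciferase activation factor, scaled between plate controls, of at least 2 with compound at 10 µM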
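Assay system – cell-free luciferase reagent · Medium – PBS-based ATP solution · Dosing – test compounds dosed from 2 mM stocks in 100% DMSO · Timing – 10 min, room temperature · Technique – light output (luminescence) · Measure – luminescence gain marking luciferase activators · Controls – No-ATP low control, compound-free enzyme-plus-ATP high control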
Diaphorase act: activates diaphorase or chemically reduces, flagging diaphorase assay artifacts. Diaphorase/resazurin coupled assay, resorufin fluorescence, 16 min; active compounds read high; 1 = vehicle wells, 0 = NADH-free wells. activation factor at 20 µM. 0.005% of 190,000 active. AID 1229;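 active means diaphorase activity raised at least twofold by the compound at 20 µM; inactive means activation factor below 2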
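System – purified diaphorase enzyme from Clostridium kluyveri · Input – enzyme 0.07 U/mL final · Also added – final NADH 0.114 mM, resazurin 0.1 mM · Measured by – fluorescence of resorufin, 544 nm excitation, 590 nm emission · Timing – 16 min enzyme reaction, ambient temperature · Measure – resorufin increase flagging diaphorase activators or reducers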
Active calls of the source: *; . = no result shown.

SMILES	ABCG2 block	FLuc inh counter	ABCB6 inh MLPCN	ABCB1 inh	FLuc stim CS	Diaphorase act
O=c1c2c3c(sc2nc2n1N=C(c1cccs1)CS2)CCCC3	-7	76*	96	-1	0.2	1
Brc1ccc(-c2ccc(/C=N/Nc3nc4ccccc4[nH]3)o2)cc1	-1	81*	102	0	0.2	0.9
COC(=O)c1ccc(CSc2nc3ccccc3[nH]2)o1	5	13	89	1	0.9	0.9
N/C(=N\OC(=O)c1ccc(Cl)cc1Cl)c1ccccn1	6	95*	99	1	0	0.8
COC(=O)CC(NC(=O)c1ccc(C)cc1)c1ccccc1 (centres undefined)	1	65*	101	0	0.3	1
Cc1cc(O)c(-c2cc(C(=O)NCc3ccc4c(c3)OCO4)[nH]n2)cc1C	1	-6	59*	0	1.1	1.1
c1ccc2[nH]c(N3CCOCC3)nc2c1	0	-7	119	0	1.1	0.9
Cc1nnc(C)n1/N=C/c1ccc2c(c1)OCCO2	2	-4	92	0	1	0.9
Cc1cc(C(=O)Nc2sc3c(c2C#N)CCC(C)C3)no1 (centres undefined)	0	72*	98	0	0.3	0.9
COc1cc(S(=O)(=O)N2CCN(C(=O)c3ccco3)CC2)ccc1Cl	.	.	89	.	.	.
CN(C)c1ncccc1-c1nc2ccccc2s1	0	-3	111	0	1	0.9
Cc1ccn2cc(-c3cccc(NC(=O)C(C)C)c3)nc2c1	7	57*	93	0	0.4	0.9
c1ccc(-c2noc(-c3cccc4ccccc34)n2)nc1	5	77*	93	1	0.2	0.9
Brc1ccc(-c2nc3ccccc3s2)s1	-3	64*	110	-1	0.4	0.9
CC(Nc1nc2ncn(Cc3ccccc3)c2c(=O)[nH]1)C(=O)O (centres undefined)	2	1	.	0	1	1.1
Cc1occc1C(=O)N/N=C/c1ccc2c(c1)OCO2	.	.	97	.	.	.
O=C(O)c1cccc(S(=O)(=O)N2CCCC(c3nc4c(nnn4Cc4ccccc4Cl)c(=O)[nH]3)C2)c1 (centres undefined)	.	.	98	.	.	.
NC(=O)c1ccccc1N/C=C/C(=O)c1ccc(F)cc1	1	90*	95	0	0.1	0.9
COc1ccc(-c2coc3cc(O)ccc3c2=O)cc1	.	.	97	.	.	.
Cc1ccc(C(=O)N/N=C\c2c(C)nn(-c3ccccc3)c2Cl)cn1	3	51*	99	0	0.5	1
O=C(Nc1nsc(-c2ccccc2)n1)c1cccs1	2	79*	94	0	0.2	1
CN(C)C(CNC(=O)C1CCN(S(=O)(=O)c2cc(Cl)ccc2Cl)CC1)Cc1ccccc1 (centres undefined)	.	.	93	.	.	.
CCC1(CC)Cc2ccccc2-c2nc(-c3ccccc3)oc(=O)c21	6	-3	70*	1	1	0.9
C/C(CC(=O)Nc1cccc(C(F)(F)F)c1)=N\NC(=O)c1cnccn1	.	.	89	.	.	.
O=C(Nc1ccc2c(c1)OCO2)c1ccc2c(c1)OCO2	2	83*	103	0	0.2	0.8
SMILES	ABCG2 block	FLuc inh counter	ABCB6 inh MLPCN	ABCB1 inh	FLuc stim CS	Diaphorase act
O=C(Nc1ccccc1C(=O)N/N=C/c1ccco1)c1ccccc1	-2	76*	97	0	0.2	0.9
N/C(=N\OC(=O)c1cccs1)c1ccccc1	10	94*	98	0	0.1	1
O=c1c2ccccc2c(/C=N/c2nnc(Cc3ccccc3)s2)c(O)n1-c1ccc(Cl)cn1	0	50*	103	0	0.5	0.6
COCCNC(=O)c1[nH]c(C(F)(F)F)nc1-c1ccccc1	.	.	102	.	.	.
O=C(COc1ccccc1)N1CCCCCCC1	.	.	98	.	.	.
Cc1ccccc1C(=O)N/N=C/c1ccncc1	3	6	103	1	0.9	0.9
COc1ccccc1NC(=O)CSc1ccc(-c2ccc(-n3ccnc3)cc2)nn1	.	.	88	.	.	.
CCCOc1ccc(-c2csc3nc[nH]c(=O)c23)cc1	.	.	90	.	.	.
Cc1ccc(C(=O)COC(=O)CCCC(=O)Nc2cc(C(F)(F)F)ccc2Cl)cc1C	20	54*	100	1	0.5	0.8
COc1ccc(NC(=O)C2(C)CCN2C(=O)Cc2ccc(Cl)cc2Cl)cc1OC (centres undefined)	.	.	98	.	.	.
Nc1nc(Nc2ccccc2)nc2ccccc12	2	88*	98	0	0.1	1
CCn1c(SCC(=O)Nc2ccc3c(c2)c2ccccc2n3CC)nnc1-c1ccco1	0	-3	100	0	1	0.7
CC(C)(C)n1cnc2cc(NC(=O)c3cccs3)ccc21	9	71*	98	1	0.3	0.9
CCCCN(C(=O)CSc1nnc(Nc2ccc(C)c(C)c2)s1)c1c(N)n(Cc2ccccc2)c(=O)[nH]c1=O	3	63*	85	2	0.4	1
CN1CCN(C(=O)c2ccccc2NS(=O)(=O)c2ccc(F)cc2)CC1	.	.	101	.	.	.
COc1ccc(NC(=O)C2Cc3c(-c4ccc(NC(C)=O)cc4)ccnc3O2)cc1 (centres undefined)	.	.	87	.	.	.
CCN(CC(=O)Nc1ccccc1OC)C(=O)CSCc1ccc(C)cc1	.	.	99	.	.	.
COc1ccc(CSc2nc3ccccc3[nH]2)cc1	6	82*	98	1	0.2	0.9
O=C(/C=C/Nc1ccc(F)c(F)c1)c1ccc(Br)cc1	6	17	100	0	0.8	1
CC(C)CC1=NN2C(=N)/C(=C\c3coc4ccccc4c3=O)C(=O)N=C2S1	6	3	107	1	1	0.9
Cc1cc(N2CCOCC2)n2ncc(-c3ccccc3)c2n1	6	84*	103	1	0.2	1
CC(C)c1cccc(C(C)C)c1OC(=O)[C@H]1OC(c2ccc(Br)cc2)=C[C@@H]1c1ccc(Br)cc1	.	.	95	.	.	.
Cc1cc(NCCCn2ccnc2)n2nc(C)c(-c3ccccc3)c2n1	29	17	97	0	0.8	1
Cn1/c(=N/N=C/c2ccccn2)sc2ccccc21	2	59*	100	1	0.4	1.1
Cc1ccccc1C(=O)N/N=C/c1ccccn1	0	54*	99	0	0.5	0.8
SMILES	ABCG2 block	FLuc inh counter	ABCB6 inh MLPCN	ABCB1 inh	FLuc stim CS	Diaphorase act
Cc1cccc(Oc2cc([N+](=O)[O-])cc3c2C(=O)Nc2ccccc2O3)c1	21	-4	120	9	1	0.7
Cc1cc(=O)[nH]c(SCC(=O)N2CCN(C(=O)c3ccco3)CC2)n1	.	.	93	.	.	.
COCc1cc(C)nc(SCC(=O)NC2CCCCC2C)c1C#N (centres undefined)	.	.	96	.	.	.
O=C(c1ccco1)N1CCc2ccccc21	7	14	98	0	0.9	0.9
O=C1N=C(N2CCOCC2)S/C1=C/c1ccc(-c2ccccc2Cl)o1	1	-2	101	0	1	0.9
COc1ccccc1C(=O)NCCC(=O)Nc1ccncc1	.	.	97	.	.	.
Cc1cc(C(=O)CN2C(=O)c3ccccc3S2(=O)=O)c(C)n1-c1ccccc1	2	63*	91	1	0.4	0.8
CC(C)c1ccc(-c2cc(C(=O)N3N=C(C(F)F)CC3(O)C(F)F)c3ccccc3n2)cc1 (centres undefined)	4	65*	92	1	0.4	0.7
CCOc1ccc(NC(=O)c2nsc(Cl)c2Cl)cc1	1	51*	102	0	0.5	0.9
